Reference: ChEMBL document CHEMBL1154842, “Synthesis, radiolabeling, and biological evaluation of (R)- and (S)-2-amino-3-[(18)F]fluoro-2-methylpropanoic acid (FAMP) and (R)- and (S)-3-[(18)F]fluoro-2-methyl-2-N-(methylamino)propanoic acid (NMeFAMP) as potential PET radioligands for imaging brain tumors” (J Med Chem, 2010)

Columns and labels:
Kidney [1] = assay: Biodistribution in kidney of Fischer 344 rat bearing rat 9L cells at 20 uCi, iv after 120 mins; assay type: ADME, organism-based; conditions: in vivo, 2 h
Method in brief: (§1)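 Male Fischer 344 rats (200–250 g) carrying intracranial 9L gliosarcoma (5×10^4 cells implanted stereotactically, 10–12 days growth), under ketamine:xylazine anaesthesia. About 20 μCi tracer in 0.5 mL sterile saline given via tail-vein catheter. Groups of 4–5 were killed by intracardiac KCl at 15 (NMeFAMP only), 30, 60 or 120 min. Tissues were weighed and gamma-counted, decay-corrected, and reported as %ID/g, mean ± SD.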

Bone [2] = assay: Biodistribution in bone of Fischer 344 rat bearing rat 9L cells at 20 uCi, iv after 15 mins; assay type: ADME, organism-based, Bone element; conditions: in vivo, 0.25 h; method in brief: as §1
Kidney [3] = assay: Biodistribution in kidney of Fischer 344 rat bearing rat 9L cells at 20 uCi, iv after 15 mins; assay type: ADME, organism-based; conditions: in vivo, 0.25 h; method in brief: as §1
Pancreas [4] = assay: Biodistribution in pancreas of Fischer 344 rat bearing rat 9L cells at 20 uCi, iv after 30 mins; assay type: ADME, organism-based; conditions: in vivo, 0.5 h; method in brief: as §1
Heart [5] = assay: Biodistribution in heart of Fischer 344 rat bearing rat 9L cells at 20 uCi, iv after 120 mins; assay type: ADME, organism-based; conditions: in vivo, 2 h; method in brief: as §1
Liver [6] = assay: Biodistribution in liver of Fischer 344 rat bearing rat 9L cells at 20 uCi, iv after 60 mins; assay type: ADME, organism-based; conditions: in vivo, 1 h; method in brief: as §1
Blood [7] = assay: Biodistribution in blood of Fischer 344 rat bearing rat 9L cells at 20 uCi, iv after 15 mins; assay type: ADME, organism-based; conditions: in vivo, 0.25 h; method in brief: as §1
Spleen [8] = assay: Biodistribution in spleen of Fischer 344 rat bearing rat 9L cells at 20 uCi, iv after 30 mins; assay type: ADME, organism-based; conditions: in vivo, 0.5 h; method in brief: as §1
Muscle tissue [9] = assay: Biodistribution in muscle of Fischer 344 rat bearing rat 9L cells at 20 uCi, iv after 120 mins; assay type: ADME, organism-based; conditions: in vivo, 2 h; method in brief: as §1
Brain [10] = assay: Biodistribution in brain of Fischer 344 rat bearing rat 9L cells at 20 uCi, iv after 15 mins; assay type: ADME, organism-based; conditions: in vivo, 0.25 h; method in brief: as §1
Liver [11] = assay: Biodistribution in liver of Fischer 344 rat bearing rat 9L cells at 20 uCi, iv after 30 mins; assay type: ADME, organism-based; conditions: in vivo, 0.5 h; method in brief: as §1
Liver [12] = assay: Biodistribution in liver of Fischer 344 rat bearing rat 9L cells at 20 uCi, iv after 15 mins; assay type: ADME, organism-based; conditions: in vivo, 0.25 h; method in brief: as §1
Lung [13] = assay: Biodistribution in lung of Fischer 344 rat bearing rat 9L cells at 20 uCi, iv after 120 mins; assay type: ADME, organism-based; conditions: in vivo, 2 h; method in brief: as §1
Pancreas [14] = assay: Biodistribution in pancreas of Fischer 344 rat bearing rat 9L cells at 20 uCi, iv after 15 mins; assay type: ADME, organism-based; conditions: in vivo, 0.25 h; method in brief: as §1
Brain [15] = assay: Biodistribution in brain of Fischer 344 rat bearing rat 9L cells at 20 uCi, iv after 30 mins; conditions: in vivo, 0.5 h
Blood [16] = assay: Biodistribution in blood of Fischer 344 rat bearing rat 9L cells at 20 uCi, iv after 120 mins; assay type: ADME, organism-based; conditions: in vivo, 2 h; method in brief: as §1
Kidney [17] = assay: Biodistribution in kidney of Fischer 344 rat bearing rat 9L cells at 20 uCi, iv after 60 mins; assay type: ADME, organism-based; conditions: in vivo, 1 h; method in brief: as §1
[18] = rat, in vivo, iv, 1 h
[19] = Biodistribution in testis of Fischer 344 rat bearing rat 9L cells at 20 uCi, iv after 60 mins; assay type: ADME, organism-based; conditions: in vivo, 1 h; method in brief: as §1
Brain [20] = assay: Biodistribution in brain of Fischer 344 rat bearing rat 9L cells at 20 uCi, iv after 15 mins; conditions: in vivo
Bone [21] = assay: Biodistribution in bone of Fischer 344 rat bearing rat 9L cells at 20 uCi, iv after 30 mins; assay type: ADME, organism-based, Bone element; conditions: in vivo, 0.5 h; method in brief: as §1
Pancreas [22] = assay: Biodistribution in pancreas of Fischer 344 rat bearing rat 9L cells at 20 uCi, iv after 60 mins; assay type: ADME, organism-based; conditions: in vivo, 1 h; method in brief: as §1
Pancreas [23] = assay: Biodistribution in pancreas of Fischer 344 rat bearing rat 9L cells at 20 uCi, iv after 120 mins; assay type: ADME, organism-based; conditions: in vivo, 2 h; method in brief: as §1
Bone [24] = assay: Biodistribution in bone of Fischer 344 rat bearing rat 9L cells at 20 uCi, iv after 120 mins; assay type: ADME, organism-based, Bone element; conditions: in vivo, 2 h; method in brief: as §1
[25] = Biodistribution in testis of Fischer 344 rat bearing rat 9L cells at 20 uCi, iv after 120 mins; assay type: ADME, organism-based; conditions: in vivo, 2 h; method in brief: as §1
Heart [26] = assay: Biodistribution in heart of Fischer 344 rat bearing rat 9L cells at 20 uCi, iv after 15 mins; assay type: ADME, organism-based; conditions: in vivo, 0.25 h; method in brief: as §1
Liver [27] = assay: Biodistribution in liver of Fischer 344 rat bearing rat 9L cells at 20 uCi, iv after 120 mins; assay type: ADME, organism-based; conditions: in vivo, 2 h; method in brief: as §1
Heart [28] = assay: Biodistribution in heart of Fischer 344 rat bearing rat 9L cells at 20 uCi, iv after 60 mins; assay type: ADME, organism-based; conditions: in vivo, 1 h; method in brief: as §1
Bone [29] = assay: Biodistribution in bone of Fischer 344 rat bearing rat 9L cells at 20 uCi, iv after 60 mins; assay type: ADME, organism-based, Bone element; conditions: in vivo, 1 h; method in brief: as §1
Blood [30] = assay: Biodistribution in blood of Fischer 344 rat bearing rat 9L cells at 20 uCi, iv after 30 mins; assay type: ADME, organism-based; conditions: in vivo, 0.5 h; method in brief: as §1
[31] = Biodistribution in testis of Fischer 344 rat bearing rat 9L cells at 20 uCi, iv after 15 mins; assay type: ADME, organism-based; conditions: in vivo, 0.25 h; method in brief: as §1
Kidney [32] = assay: Biodistribution in kidney of Fischer 344 rat bearing rat 9L cells at 20 uCi, iv after 30 mins; assay type: ADME, organism-based; conditions: in vivo, 0.5 h; method in brief: as §1
Muscle tissue [33] = assay: Biodistribution in muscle of Fischer 344 rat bearing rat 9L cells at 20 uCi, iv after 60 mins; assay type: ADME, organism-based; conditions: in vivo, 1 h; method in brief: as §1
Heart [34] = assay: Biodistribution in heart of Fischer 344 rat bearing rat 9L cells at 20 uCi, iv after 30 mins; assay type: ADME, organism-based; conditions: in vivo, 0.5 h; method in brief: as §1
Lung [35] = assay: Biodistribution in lung of Fischer 344 rat bearing rat 9L cells at 20 uCi, iv after 30 mins; assay type: ADME, organism-based; conditions: in vivo, 0.5 h; method in brief: as §1
[36] = rat, in vivo, iv, 1 h; remark: listed apart in the source
[37] = Ratio of drug level from tumor to brain of Fischer 344 rat bearing rat 9L cells at 20 uCi, iv after 120 mins; assay type: ADME, organism-based; conditions: in vivo, 2 h
Spleen [38] = assay: Biodistribution in spleen of Fischer 344 rat bearing rat 9L cells at 20 uCi, iv after 120 mins; assay type: ADME, organism-based; conditions: in vivo, 2 h; method in brief: as §1
[39] = Biodistribution in tumor of Fischer 344 rat bearing rat 9L cells at 20 uCi, iv after 30 mins; assay type: ADME, organism-based, Neoplasm; conditions: in vivo, 0.5 h; method in brief: as §1
Lung [40] = assay: Biodistribution in lung of Fischer 344 rat bearing rat 9L cells at 20 uCi, iv after 60 mins; assay type: ADME, organism-based; conditions: in vivo, 1 h; method in brief: as §1
Muscle tissue [41] = assay: Biodistribution in muscle of Fischer 344 rat bearing rat 9L cells at 20 uCi, iv after 30 mins; assay type: ADME, organism-based; conditions: in vivo, 0.5 h; method in brief: as §1
Muscle tissue [42] = assay: Biodistribution in muscle of Fischer 344 rat bearing rat 9L cells at 20 uCi, iv after 15 mins; assay type: ADME, organism-based; conditions: in vivo, 0.25 h; method in brief: as §1
Brain [43] = assay: Biodistribution in brain of Fischer 344 rat bearing rat 9L cells at 20 uCi, iv after 30 mins; assay type: ADME, organism-based; conditions: in vivo, 0.5 h; method in brief: as §1
Spleen [44] = assay: Biodistribution in spleen of Fischer 344 rat bearing rat 9L cells at 20 uCi, iv after 15 mins; assay type: ADME, organism-based; conditions: in vivo, 0.25 h; method in brief: as §1
[45] = Ratio of drug level from tumor to brain of Fischer 344 rat bearing rat 9L cells at 20 uCi, iv after 60 mins; conditions: in vivo, 1 h
[46] = Biodistribution in testis of Fischer 344 rat bearing rat 9L cells at 20 uCi, iv after 30 mins; assay type: ADME, organism-based; conditions: in vivo, 0.5 h; method in brief: as §1
Spleen [47] = assay: Biodistribution in spleen of Fischer 344 rat bearing rat 9L cells at 20 uCi, iv after 60 mins; assay type: ADME, organism-based; conditions: in vivo, 1 h; method in brief: as §1
Lung [48] = assay: Biodistribution in lung of Fischer 344 rat bearing rat 9L cells at 20 uCi, iv after 15 mins; assay type: ADME, organism-based; conditions: in vivo, 0.25 h; method in brief: as §1
Blood [49] = assay: Biodistribution in blood of Fischer 344 rat bearing rat 9L cells at 20 uCi, iv after 60 mins; assay type: ADME, organism-based; conditions: in vivo, 1 h; method in brief: as §1

CN[C@@](C)(C[18F])C(=O)O.Cl
Drug uptake (Kidney [1]): 2.45 % ID/g
Drug uptake (Bone [2]): 0.51 % ID/g
Drug uptake (Kidney [3]): 9.22 % ID/g
Drug uptake (Pancreas [4]): 2.72 % ID/g
Drug uptake (Heart [5]): 0.22 % ID/g
Drug uptake (Liver [6]): 0.52 % ID/g
Drug uptake (Blood [7]): 0.41 % ID/g
Drug uptake (Spleen [8]): 0.63 % ID/g
Drug uptake (Muscle tissue [9]): 0.22 % ID/g
Drug uptake (Brain [10]): 0.06 % ID/g
Drug uptake (Liver [11]): 0.61 % ID/g
Drug uptake (Liver [12]): 0.6 % ID/g
Drug uptake (Lung [13]): 0.25 % ID/g
Drug uptake (Pancreas [14]): 2.25 % ID/g
Drug uptake (Brain [15]): 0.04 % ID/g
Drug uptake (Blood [16]): 0.14 % ID/g
Drug uptake (Kidney [17]): 4.44 % ID/g
Drug uptake [18]: 0.05 % ID/g
Drug uptake [19]: 0.15 % ID/g
Ratio (Brain [20]): 25
Drug uptake (Bone [21]): 0.48 % ID/g
Drug uptake (Pancreas [22]): 3.41 % ID/g
Drug uptake (Pancreas [23]): 3.39 % ID/g
Drug uptake (Bone [24]): 0.44 % ID/g
Drug uptake [25]: 0.16 % ID/g
Drug uptake (Heart [26]): 0.55 % ID/g
Drug uptake (Liver [27]): 0.4 % ID/g
Drug uptake (Heart [28]): 0.24 % ID/g
Drug uptake (Bone [29]): 0.51 % ID/g
Drug uptake (Blood [30]): 0.32 % ID/g
Drug uptake [31]: 0.19 % ID/g
Drug uptake (Kidney [32]): 8.91 % ID/g
Drug uptake (Muscle tissue [33]): 0.2 % ID/g
Drug uptake (Heart [34]): 0.23 % ID/g
Drug uptake (Lung [35]): 0.36 % ID/g
Drug uptake [36]: 2.64 % ID/g
Ratio [37]: 115.4
Drug uptake (Spleen [38]): 0.62 % ID/g
Ratio [39]: 53.2
Drug uptake (Lung [40]): 0.38 % ID/g
Drug uptake (Muscle tissue [41]): 0.23 % ID/g
Drug uptake (Muscle tissue [42]): 0.27 % ID/g
Drug uptake (Brain [43]): 0.04 % ID/g
Drug uptake (Spleen [44]): 0.57 % ID/g
Ratio [45]: 58.2
Drug uptake [46]: 0.15 % ID/g
Drug uptake (Spleen [47]): 0.59 % ID/g
Drug uptake (Lung [48]): 0.79 % ID/g
Drug uptake (Blood [49]): 0.24 % ID/g
